From ChEMBL document CHEMBL1149884, “Investigating biological activity spectrum for novel quinoline analogues 2: hydroxyquinolinecarboxamides with photosynthesis-inhibiting activity” (Bioorg Med Chem, 2008)
The source made the active and inactive calls. The calls are words filed in the database; no cut-off is given here.

Key:
[1] = Lipophilicity, log K of the compound; assay type: physicochemical
In short: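 Isocratic RP-HPLC on end-capped C18 column, methanol as organic modifier. Retention times taken in minutes. Capacity factor K derived from them, and log K used as a lipophilicity index.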

Spinacia oleracea = assay: Herbicidal activity in Spinacia oleracea assessed as inhibition of photosynthetic electron transport by decrease in oxygen evolution; assay type: functional
In short: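 Spinach chloroplast PET measured as oxygen evolution in phosphate buffer (0.02 mol/L, pH 7.2) with sucrose 0.4 mol/L, MgCl₂ 0.005 mol/L, NaCl 0.015 mol/L. Chl 30 mg/L, halogen lamp irradiation (~100 W/m², 10 cm, water filter), 22 °C. IC50 = molar concentration giving 50% decrease in oxygen evolution vs untreated control.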

Chlorella vulgaris = assay: Herbicidal activity against Chlorella vulgaris Beij assessed as decrease in chlorophyll content after 7 days; assay type: functional, organism-based; settings: for IC50: 168 h
In short: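 C. vulgaris grown statically at room temperature (16 h light/8 h dark, 80 µmol/m² s PAR, pH 7.2), starting Chl 0.01 mg/L. Exposed 7 days to 100, 75, 50, 25, 8.3, 4.2, 0.83 µmol/L (DMSO ≤0.25%, matched DMSO controls). Chl read spectrophotometrically after methanol extraction. IC50 = 50% Chl decrease vs control, else mean % of control over 100–0.83 µmol/L ± SD.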

log K [1] | log K ([1]; octanol/water) | SMILES | Activity (Spinacia oleracea) | IC50 (Chlorella vulgaris) [µM] | IC50 (Spinacia oleracea) [µM] | Activity (Chlorella vulgaris)
0.3389 | – | Cc1ccc2ccc(C(=O)NCc3ccc(F)cc3)c(O)c2n1 | inactive | 158 | – | –
0.1109 | – | Cc1ccc2ccc(C(=O)NCCNC(=O)c3ccc4ccc(C)nc4c3O)c(O)c2n1 | inactive | 93.7 | – | –
0.1203 | – | Cc1ccc2c(O)c(C(=O)NCCCNC(=O)c3ccc4nc(C)ccc4c3O)ccc2n1 | – | 19.5 | 819 | –
0.4283 | – | Cc1ccc2c([N+](=O)[O-])cc(C(=O)NC(C)c3ccc(F)cc3)c(O)c2n1 (stereo unspecified) | – | 43.6 | 8.7 | –
– | 0.6361 | Cc1ccc2ccc(C(=O)NNC(=O)c3ccccc3O)c(O)c2n1 | inactive | – | – | inactive
0.2812 | – | Cc1ccc2ccc(C(=O)NCc3ccccc3)c(O)c2n1 | inactive | 17.2 | – | –
0.4304 | – | Cc1ccc(CNC(=O)c2cc([N+](=O)[O-])c3ccc(C)nc3c2O)cc1 | – | – | 107 | inactive
0.4173 | – | Cc1ccc2c(O)c(C(=O)NCCCCc3ccccc3)ccc2n1 | – | 10.9 | 7.2 | –
0.4087 | – | COc1ccc(CNC(=O)c2cc([N+](=O)[O-])c3ccc(C)nc3c2O)cc1 | – | – | 137 | inactive
0.5075 | – | Cc1ccc2ccc(C(=O)NCCCCc3ccccc3)c(O)c2n1 | inactive | 8.5 | – | –
0.612 | – | Cc1ccc2c(O)c(C(=O)NC(=O)NC(=O)c3ccc4nc(C)ccc4c3O)ccc2n1 | – | 5.5 | 833 | –
0.3793 | – | Cc1ccc(CNC(=O)c2ccc3ccc(C)nc3c2O)cc1 | inactive | 7.2 | – | –
0.2629 | – | Cc1ccc2ccc(C(=O)NCCO)c(O)c2n1 | inactive | – | – | inactive
0.2843 | – | COc1ccc(CNC(=O)c2ccc3ccc(C)nc3c2O)cc1 | inactive | 4.8 | – | –
0.4072 | – | Cc1ccc2c(O)c(C(=O)Nc3ccc4c(O)c(C(=O)O)cc([N+](=O)[O-])c4n3)ccc2n1 | – | – | 114 | –
0.4021 | – | Cc1ccc2c([N+](=O)[O-])cc(C(=O)NCc3ccccc3)c(O)c2n1 | – | – | 32 | inactive
0.3775 | – | Cc1ccc2c(O)c(C(=O)NCCc3ccc(O)cc3)ccc2n1 | – | – | 16 | –
0.3812 | – | Cc1ccc2c(O)c(C(=O)Nc3ccc(Cl)cc3)ccc2n1 | – | 23.8 | 265 | –
0.3342 | – | Cc1ccc2ccc(C(=O)NCCc3ccc(F)cc3)c(O)c2n1 | inactive | 15.9 | – | –
0.4136 | – | Cc1ccc2c([N+](=O)[O-])cc(C(=O)NCc3ccc(F)cc3)c(O)c2n1 | – | – | 95 | inactive
0.38 | – | Cc1ccc(CNC(=O)c2ccc3nc(C)ccc3c2O)cc1 | – | – | 468 | –
0.1168 | – | Cc1ccc2ccc(C(=O)NCCCNC(=O)c3ccc4ccc(C)nc4c3O)c(O)c2n1 | inactive | 149 | – | –
0.3663 | – | Cc1ccc2c(O)c(C(=O)NC(C)c3ccc(F)cc3)ccc2n1 (stereo unspecified) | – | – | 426 | –
– | – | CN(C)C(=O)Nc1ccc(Cl)c(Cl)c1 [DCMU] | – | – | 1.9 | –
0.372 | – | Cc1ccc2ccc(C(=O)NC(C)c3ccc(F)cc3)c(O)c2n1 (stereo unspecified) | inactive | 83.3 | – | –
0.2404 | – | Cc1ccc2ccc(C(=O)NCCc3ccccc3)c(O)c2n1 | inactive | – | – | –
